Measured values reported in ChEMBL document CHEMBL4765301, “Discovery of novel TNNI3K inhibitor suppresses pyroptosis and apoptosis in murine myocardial infarction injury” (Eur J Med Chem, 2020).

What was measured:
[1] = molecular target: Receptor tyrosine-protein kinase erbB-2 (Homo sapiens) (UniProt P04626); assay: Inhibition of recombinant human HER2 (676 to end residues) assessed as residual activity at 1 uM using poly(Glu, Tyr) 4:1 as substrate incubated for 40 mins by [gamma-33P]-ATP scintillation counting based radiometry assay relative to control
[2] = molecular target: T1, Serine/threonine-protein kinase TNNI3K (Homo sapiens) (UniProt Q59H18); assay: Inhibition of TNNI3K (unknown origin) assessed as residual activity at 1 uM using biotinylated CTnI as substrate by HTRF analysis relative to control
T1 sequence (whole entry): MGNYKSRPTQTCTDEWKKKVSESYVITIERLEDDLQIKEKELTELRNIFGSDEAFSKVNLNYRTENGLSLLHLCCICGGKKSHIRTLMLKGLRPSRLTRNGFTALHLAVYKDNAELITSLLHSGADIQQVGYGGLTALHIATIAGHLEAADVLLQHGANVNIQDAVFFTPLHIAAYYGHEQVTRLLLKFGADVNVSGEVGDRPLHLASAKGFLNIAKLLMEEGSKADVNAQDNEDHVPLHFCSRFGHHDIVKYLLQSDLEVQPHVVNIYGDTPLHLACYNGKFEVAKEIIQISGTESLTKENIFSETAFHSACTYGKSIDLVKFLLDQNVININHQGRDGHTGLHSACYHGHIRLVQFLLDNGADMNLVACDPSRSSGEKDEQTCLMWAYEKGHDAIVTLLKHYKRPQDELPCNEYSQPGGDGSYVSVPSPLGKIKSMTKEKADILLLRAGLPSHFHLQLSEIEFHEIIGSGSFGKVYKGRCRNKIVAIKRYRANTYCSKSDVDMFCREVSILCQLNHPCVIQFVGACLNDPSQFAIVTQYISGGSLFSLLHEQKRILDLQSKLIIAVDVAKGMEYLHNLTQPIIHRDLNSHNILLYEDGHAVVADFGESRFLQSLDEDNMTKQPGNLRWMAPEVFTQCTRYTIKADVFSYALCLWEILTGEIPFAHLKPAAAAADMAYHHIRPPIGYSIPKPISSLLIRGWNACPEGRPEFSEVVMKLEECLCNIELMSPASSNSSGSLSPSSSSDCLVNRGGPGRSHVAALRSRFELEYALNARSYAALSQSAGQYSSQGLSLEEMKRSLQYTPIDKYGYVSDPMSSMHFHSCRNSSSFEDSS
Procedure, shortened: (§1)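 TNNI3K was assayed by HTRF using a GST-tagged TNNI3K kinase domain and a biotinylated cardiac troponin I substrate peptide, followed by the two HTRF detection reagents. Compounds were screened at 1.0 µM, then IC50s were determined.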

[3] = molecular target: Vascular endothelial growth factor receptor 2 (Homo sapiens) (UniProt P35968); assay: Inhibition of recombinant human KDR (790 to end residues) assessed as residual activity at 1 uM using myelin basic protein as substrate incubated for 40 mins by [gamma-33P]-ATP scintillation counting based radiometry assay relative to control
[4] = molecular target: Epidermal growth factor receptor (Homo sapiens) (UniProt P00533); assay: Inhibition of recombinant human EGFR (696 to end residues) assessed as residual activity at 1 uM using poly(Glu, Tyr) 4:1 as substrate incubated for 40 mins by [gamma-33P]-ATP scintillation counting based radiometry assay relative to control
[5] = molecular target: Vascular endothelial growth factor receptor 1 (Homo sapiens) (UniProt P17948); assay: Inhibition of recombinant human FLT1 (783 to end residues) assessed as residual activity at 1 uM using KKKSPGEYVNIEFG as substrate incubated for 40 mins by [gamma-33P]-ATP scintillation counting based radiometry assay relative to control
[6] = system: H9c2; assay: Cytoprotective activity against OGD-induced cell death in rat H9c2 cells assessed as cell viability at 1 uM incubated for 24 hrs by MTT assay (reference value: 42.08 to 49.11 %); type: functional; settings: read-out: Activity
[7] = system: H9c2; assay: Cytoprotective activity against OGD-induced cell death in rat H9c2 cells assessed as cell viability at 10 uM incubated for 24 hrs by MTT assay (reference value: 42.08 to 49.11 %); type: functional; settings: read-out: Activity
[8] = molecular target: T2, Serine/threonine-protein kinase TNNI3K (Homo sapiens, UniProt Q59H18); assay: Inhibition of TNNI3K (unknown origin) using biotinylated CTnI as substrate by HTRF analysis; procedure, shortened: as §1
T2 sequence (Q59H18 whole entry): T1 sequence (whole entry)

Chain of Epidermal growth factor receptor (Homo sapiens) (P00533 whole entry): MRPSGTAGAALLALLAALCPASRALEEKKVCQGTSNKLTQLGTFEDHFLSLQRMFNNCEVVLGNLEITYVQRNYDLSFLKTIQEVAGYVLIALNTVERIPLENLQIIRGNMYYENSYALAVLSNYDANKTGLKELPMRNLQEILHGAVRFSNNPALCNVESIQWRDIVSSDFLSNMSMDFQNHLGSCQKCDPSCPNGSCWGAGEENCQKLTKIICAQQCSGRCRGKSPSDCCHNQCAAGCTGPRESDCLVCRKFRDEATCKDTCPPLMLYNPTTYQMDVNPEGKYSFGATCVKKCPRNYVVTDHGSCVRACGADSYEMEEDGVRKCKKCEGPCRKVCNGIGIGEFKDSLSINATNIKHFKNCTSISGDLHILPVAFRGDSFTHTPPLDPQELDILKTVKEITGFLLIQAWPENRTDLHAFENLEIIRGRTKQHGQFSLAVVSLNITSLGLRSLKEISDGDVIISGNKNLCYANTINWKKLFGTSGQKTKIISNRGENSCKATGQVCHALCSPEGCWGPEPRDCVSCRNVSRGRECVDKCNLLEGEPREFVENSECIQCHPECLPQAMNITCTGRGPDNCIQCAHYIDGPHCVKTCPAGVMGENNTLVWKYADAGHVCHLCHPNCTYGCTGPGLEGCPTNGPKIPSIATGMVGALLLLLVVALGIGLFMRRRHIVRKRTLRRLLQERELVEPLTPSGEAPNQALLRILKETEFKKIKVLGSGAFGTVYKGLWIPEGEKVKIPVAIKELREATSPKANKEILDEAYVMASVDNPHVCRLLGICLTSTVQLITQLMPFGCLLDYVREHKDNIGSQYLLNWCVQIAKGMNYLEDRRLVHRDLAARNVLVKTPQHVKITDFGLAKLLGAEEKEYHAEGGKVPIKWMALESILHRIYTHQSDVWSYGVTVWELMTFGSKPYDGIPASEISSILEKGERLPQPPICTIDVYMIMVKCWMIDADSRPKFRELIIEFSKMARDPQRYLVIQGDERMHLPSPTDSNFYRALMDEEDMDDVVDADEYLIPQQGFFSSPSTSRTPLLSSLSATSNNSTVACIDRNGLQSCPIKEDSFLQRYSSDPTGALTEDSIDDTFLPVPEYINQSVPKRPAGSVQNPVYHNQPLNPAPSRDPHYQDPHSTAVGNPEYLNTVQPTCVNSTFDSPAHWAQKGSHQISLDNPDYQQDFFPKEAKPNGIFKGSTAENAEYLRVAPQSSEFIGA
Chain of Receptor tyrosine-protein kinase erbB-2 (Homo sapiens) (P04626 whole entry): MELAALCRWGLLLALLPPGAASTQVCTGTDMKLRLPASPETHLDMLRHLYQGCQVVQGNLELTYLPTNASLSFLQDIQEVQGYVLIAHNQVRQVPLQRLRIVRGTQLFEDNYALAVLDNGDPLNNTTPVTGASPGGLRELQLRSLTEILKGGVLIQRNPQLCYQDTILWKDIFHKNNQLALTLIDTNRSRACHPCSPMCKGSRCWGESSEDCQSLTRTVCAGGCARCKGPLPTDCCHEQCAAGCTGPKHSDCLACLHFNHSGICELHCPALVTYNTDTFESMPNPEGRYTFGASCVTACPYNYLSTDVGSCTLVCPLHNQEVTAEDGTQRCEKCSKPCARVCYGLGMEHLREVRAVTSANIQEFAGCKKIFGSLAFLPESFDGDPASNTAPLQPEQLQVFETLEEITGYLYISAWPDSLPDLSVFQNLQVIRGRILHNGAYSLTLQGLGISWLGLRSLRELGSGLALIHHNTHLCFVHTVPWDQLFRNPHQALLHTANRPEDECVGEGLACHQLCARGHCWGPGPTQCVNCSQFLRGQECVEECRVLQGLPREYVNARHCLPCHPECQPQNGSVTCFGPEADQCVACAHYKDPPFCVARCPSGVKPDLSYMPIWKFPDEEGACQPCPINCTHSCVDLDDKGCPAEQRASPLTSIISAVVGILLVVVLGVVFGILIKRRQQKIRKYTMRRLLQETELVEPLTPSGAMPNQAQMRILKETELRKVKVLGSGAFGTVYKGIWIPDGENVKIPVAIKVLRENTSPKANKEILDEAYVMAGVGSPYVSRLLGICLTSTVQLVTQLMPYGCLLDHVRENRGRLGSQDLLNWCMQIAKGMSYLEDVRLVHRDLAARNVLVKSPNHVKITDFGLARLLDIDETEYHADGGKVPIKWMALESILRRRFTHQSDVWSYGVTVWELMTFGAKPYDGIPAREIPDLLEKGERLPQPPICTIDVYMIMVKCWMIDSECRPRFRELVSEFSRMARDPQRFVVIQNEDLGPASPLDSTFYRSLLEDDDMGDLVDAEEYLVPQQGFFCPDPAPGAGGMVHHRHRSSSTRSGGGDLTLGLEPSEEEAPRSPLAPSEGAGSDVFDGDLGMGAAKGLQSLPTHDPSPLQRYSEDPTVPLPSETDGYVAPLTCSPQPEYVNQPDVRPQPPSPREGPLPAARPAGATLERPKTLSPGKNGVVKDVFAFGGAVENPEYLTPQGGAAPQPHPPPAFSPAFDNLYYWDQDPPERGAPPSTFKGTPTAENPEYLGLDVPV
Chain of Vascular endothelial growth factor receptor 1 (Homo sapiens) (P17948 whole entry): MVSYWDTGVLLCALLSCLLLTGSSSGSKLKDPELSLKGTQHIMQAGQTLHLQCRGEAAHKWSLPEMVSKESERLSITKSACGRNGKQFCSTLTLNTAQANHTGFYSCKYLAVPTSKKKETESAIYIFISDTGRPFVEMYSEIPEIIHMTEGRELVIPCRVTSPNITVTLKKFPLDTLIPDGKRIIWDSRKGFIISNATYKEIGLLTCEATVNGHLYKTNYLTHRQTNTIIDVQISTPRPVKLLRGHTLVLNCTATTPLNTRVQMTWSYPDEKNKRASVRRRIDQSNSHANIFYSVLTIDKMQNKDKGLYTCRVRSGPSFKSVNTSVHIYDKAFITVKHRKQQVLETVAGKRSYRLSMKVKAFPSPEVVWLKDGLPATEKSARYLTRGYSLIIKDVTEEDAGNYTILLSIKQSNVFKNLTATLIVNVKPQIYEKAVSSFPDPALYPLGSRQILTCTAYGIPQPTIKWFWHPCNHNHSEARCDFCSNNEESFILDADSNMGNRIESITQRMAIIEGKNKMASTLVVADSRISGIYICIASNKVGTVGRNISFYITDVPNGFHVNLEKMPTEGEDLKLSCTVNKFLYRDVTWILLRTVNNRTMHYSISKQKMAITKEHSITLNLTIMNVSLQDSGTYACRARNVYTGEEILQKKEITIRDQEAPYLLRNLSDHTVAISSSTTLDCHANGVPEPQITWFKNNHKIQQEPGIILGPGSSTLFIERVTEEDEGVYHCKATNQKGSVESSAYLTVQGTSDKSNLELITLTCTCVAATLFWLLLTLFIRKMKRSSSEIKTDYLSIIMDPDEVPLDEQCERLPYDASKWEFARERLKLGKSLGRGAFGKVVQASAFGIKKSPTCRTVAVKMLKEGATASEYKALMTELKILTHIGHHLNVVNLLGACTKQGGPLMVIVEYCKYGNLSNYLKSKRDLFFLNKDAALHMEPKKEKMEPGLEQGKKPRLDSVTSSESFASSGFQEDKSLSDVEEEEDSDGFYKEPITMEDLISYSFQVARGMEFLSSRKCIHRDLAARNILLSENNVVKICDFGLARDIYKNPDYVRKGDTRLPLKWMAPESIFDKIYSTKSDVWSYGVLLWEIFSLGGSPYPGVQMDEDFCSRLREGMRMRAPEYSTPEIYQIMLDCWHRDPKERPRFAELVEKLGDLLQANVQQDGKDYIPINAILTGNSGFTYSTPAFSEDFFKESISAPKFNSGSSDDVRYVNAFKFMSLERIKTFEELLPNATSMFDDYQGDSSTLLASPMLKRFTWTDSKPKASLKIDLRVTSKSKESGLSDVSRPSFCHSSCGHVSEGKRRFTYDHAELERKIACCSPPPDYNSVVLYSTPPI

Row | SMILES | Activity [1] [%] | Activity [2] [%] | Activity [3] [%] | Activity [4] [%] | Activity [5] [%] | viability at 1 µM [6] [%] | viability at 10 µM [7] [%] | IC50 [8] [nM]
1 | CN(C)CCCN1CCc2c(sc3ncnc(Nc4ccc(N(C)C)c(NC(=O)c5cccs5)c4)c23)C1 | 102 | 33 | 81 | 86 | 98 | 58.5 | 78.5 | 570
2 | CN(C)c1ccc(Nc2ncnc3sc4c(c23)CCNC4)cc1NC(=O)c1ccncc1 | 109 | 39 | 92 | 90 | 103 | 53 | 68.1 | 960
3 | CCC(=O)Nc1cc(Nc2ncnc3sc4c(c23)CCN(CCCN2CCOCC2)C4)ccc1N(C)C | 108 | 37 | 86 | 105 | 90 | 62.4 | 82.2 | 480
4 | CN(C)c1ccc(Nc2ncnc3sc4c(c23)CCNC4)cc1NC(=O)c1ccco1 | 91 | 35 | 92 | 100 | 96 | 54.1 | 71 | 730
